According to ChEMBL document CHEMBL1153366, “Synthesis, discovery and preliminary SAR study of benzofuran derivatives as angiogenesis inhibitors” (Bioorg Med Chem Lett, 2009):

Test system: MCF7
Assay: Antiproliferative activity against human MCF7 cells after 96 hrs by MTT method
Format: functional, cell-based
Settings: not given; call rule not given here
In short: (§1)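 Cancer cells seeded at 1500 cells/well in 96-well plates and allowed 20 h to attach. They were then exposed to compound in 0.1% DMSO over a range of concentrations, with an equal volume of carrier as control, in triplicate. After 96 h, MTT was used to give relative viability. IC50 came from the viability versus concentration relationship.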

IC50	SMILES
Not Active	CCOC(=O)/C=C/c1c(C(=O)OCC)oc2ccc(O)cc12
Not Active	CCOC(=O)/C=C/c1oc2ccc(O)cc2c1C
Not Active	CCOC(=O)/C=C/c1c(C)oc2ccc(O)cc12
Not Active	CCOC(=O)/C=C/c1oc2ccc(O)cc2c1C(=O)OCC

Test system: A549
Assay: Antiproliferative activity against human A549 cells after 96 hrs by MTT method
Format: functional, cell-based
Settings: not given
In short: as §1

IC50	SMILES
Not Active	CCOC(=O)/C=C/c1c(C(=O)OCC)oc2ccc(O)cc12
Not Active	CCOC(=O)/C=C/c1oc2ccc(O)cc2c1C
Not Active	CCOC(=O)/C=C/c1c(C)oc2ccc(O)cc12
Not Active	CCOC(=O)/C=C/c1oc2ccc(O)cc2c1C(=O)OCC

Test system: Bel-7402
Assay: Antiproliferative activity against human Bel7402 cells after 96 hrs by MTT method
Format: functional, cell-based
Settings: not given
In short: as §1

IC50	SMILES
Not Active	CCOC(=O)/C=C/c1c(C(=O)OCC)oc2ccc(O)cc12
Not Active	CCOC(=O)/C=C/c1oc2ccc(O)cc2c1C
Not Active	CCOC(=O)/C=C/c1c(C)oc2ccc(O)cc12
Not Active	CCOC(=O)/C=C/c1oc2ccc(O)cc2c1C(=O)OCC

Test system: HUVEC
Assay: Antiproliferative activity against HUVEC after 96 hrs by MTT method
Format: functional, cell-based
Settings: Homo sapiens
In short: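 HUVECs seeded at 1000 cells/well in 96-well plates and left to attach 20 h. Compound added in 0.1% DMSO at several concentrations, with a carrier-only control. Each concentration run in triplicate. After 96 h exposure, viability was read by MTT and expressed relative to control. IC50 was derived from viability versus concentration.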

SMILES	IC50
CCOC(=O)/C=C/c1c(C(=O)OCC)oc2ccc(O)cc12	32.6 µM
CCOC(=O)/C=C/c1oc2ccc(O)cc2c1C	> 50 µM
CCOC(=O)/C=C/c1c(C)oc2ccc(O)cc12	27.6 µM
CCOC(=O)/C=C/c1oc2ccc(O)cc2c1C(=O)OCC	4.3 µM
